Results on seven compounds are retold here after ChEMBL document CHEMBL1156127, “Synthesis, anticonvulsant activity and 3D-QSAR study of some prop-2-eneamido and 1-acetyl-pyrazolin derivatives of aminobenzothiazole” (Eur J Med Chem, 2010).

Data set [1] has as its system Mus musculus. Briefly: Behavioral effect in albino mouse assessed as change in locomotor activity during 10 mins at 100 umol/kg, ip after 0.5 hrs. The class given is functional. Put shortly: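 Mouse activity counted by actophotometer for 10 min 24 h before dosing, then again 0.5 h after 100 µmol/kg ip. % change = 100 − [(post × 100)/pre]. N = 6, mean ± SEM, Student's t test at p < 0.05.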

Data set [2] is filed under the species Mus musculus. Briefly: Protection index, ratio of TD50 to ED50 by MES test for albino mouse. The class given is functional. Put shortly:
(§1)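 Mice were trained on a 3.2 cm rod turning at 6 rpm, then dosed ip at 20–1000 µmol/kg and tested at 0.5 h. […] PI = TD50/ED50, with ED50 from the MES test.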

Data set [3] is described as follows: Neurotoxicity in ip dosed albino mouse during 1 min by rotarod test. Type of data set: toxicity, organism-based. Particulars: in vivo. Put shortly: as §1
Data set [4] deals with Mus musculus. Briefly: Anticonvulsant activity in ip dosed albino mouse treated 0.5 hrs before PTZ challenge by scPTZ test. Type of data set: functional. Put shortly:
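Compound given ip (20–1000 µmol/kg in 0.5% methyl cellulose) 0.5 h before pentylenetetrazole, which was dissolved in 0.9% NaCl and injected subcutaneously in the posterior midline of mice. Onset and severity of convulsions were scored, and ED50 was derived.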

Data set [5] concerns Mus musculus. Nature of the data set: Anticonvulsant activity in ip dosed albino mouse assessed as absence of hind limb tonic extension after 0.5 hrs by MES test. Type of data set: functional, Hindlimb. Particulars: for ED50: Mus musculus, albino, Hindlimb, ip, 0.5 h. The procedure, abridged:
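Mice given compound ip at 20–1000 µmol/kg, suspended in 0.5% methyl cellulose/water. Seizure induced 0.5 h later by electroconvulsometer, 50 mA, 60 cycle alternating current, 0.25 s via ear clip electrodes. Protection is reduced duration or absence of hind limb tonic extension. ED50 from at least three doses giving 10–90% protection.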

The test system of data set [6] is Rattus norvegicus. Nature of the data set: CNS toxicity in albino rat assessed as duration of immobility at 100 umol/kg, ip after 0.5 hrs by Porsolt's swimpool test (Rvb= 104 +/- 1.8). Particulars: in vivo.
Data set [7] has as its system Rattus norvegicus. Nature of the data set: CNS toxicity in albino rat assessed as duration of immobility at 100 umol/kg, ip after 0.5 hrs by Porsolt's swimpool test (Rvb= 113 +/- 3.1). The conditions noted are these: in vivo.
Data set [8] deals with Rattus norvegicus. Briefly: Hepatotoxicity in albino rat assessed as serum SGOT level at 100 umol/kg, ip after 15 days (Rvb= 92.2 +/- 2.78). The conditions noted are these: in vivo, 360 h.
Data set [9] concerns Rattus norvegicus. Nature of the data set: Hepatotoxicity in albino rat assessed as serum SGPT level at 100 umol/kg, ip after 15 days (Rvb= 35.4 +/- 2.68). The conditions noted are these: in vivo, 360 h.
Data set [10] relates to Rattus norvegicus. Briefly: CNS toxicity in albino rat assessed as duration of immobility at 100 umol/kg, ip after 0.5 hrs by Porsolt's swimpool test (Rvb= 87 +/- 1.5). Particulars: in vivo.
The subject of data set [11] is Rattus norvegicus. Nature of the data set: CNS toxicity in albino rat assessed as duration of immobility at 100 umol/kg, ip after 0.5 hrs by Porsolt's swimpool test (Rvb= 92 +/- 1.2). Particulars: in vivo.
Data set [12] deals with Rattus norvegicus. Nature of the data set: CNS toxicity in albino rat assessed as duration of immobility at 100 umol/kg, ip after 0.5 hrs by Porsolt's swimpool test (Rvb= 97 +/- 2.2). The conditions noted are these: in vivo.
Data set [13] relates to Rattus norvegicus. Nature of the data set: CNS toxicity in albino rat assessed as duration of immobility at 100 umol/kg, ip after 0.5 hrs by Porsolt's swimpool test (Rvb= 82 +/- 2.9). The conditions noted are these: in vivo.
Data set [14] deals with Rattus norvegicus. Briefly: CNS toxicity in albino rat assessed as duration of immobility at 100 umol/kg, ip after 0.5 hrs by Porsolt's swimpool test (Rvb= 128 +/- 2.4). The conditions noted are these: in vivo.

One may read the TD50 as the 50% point of the dose-response relation for the toxic effect studied. Read a low TD50 as greater toxicity. One may read the ED50 as the midpoint of the dose-response relation.

For the compound `CC(=O)N1N=C(Nc2nc3ccc(C)cc3s2)CC1c1ccccc1` (stereo not given), the results for the Activity in the data set with Mus musculus [1] and in the data set on Rattus norvegicus [6] were 23.93% and 151 s, respectively. In addition, in the data set filed under Mus musculus [2], the PI is listed as 2.49. Moreover, the TD50 at 1 min in [3] is 265 µmol/kg. The 50% effective dose (ED50) was 112 µmol/kg with Mus musculus [4] and 106 µmol/kg in the data set on Mus musculus [5]. Further, the pED50 with Mus musculus [5] is listed as 3.97.
With `COc1ccc(C2CC(Nc3nc4ccc(C)cc4s3)=NN2C(C)=O)cc1O` (stereo not given), the Activity amounted to 29.5% in the data set on Mus musculus [1] and 177 s in the data set on Rattus norvegicus [7]. Further, the PI in the data set listed under Mus musculus [2] is reported as 1.99. Besides, the TD50 at 1 min in data set [3] came out at 147 µmol/kg. For the same compound, the ED50 in the data set with Mus musculus [4] was determined as 75.6 µmol/kg; with Mus musculus [5], 73.9 µmol/kg. In addition, in the data set with Mus musculus [5], the pED50 came out at 4.13.
On to `CC(=O)N1N=C(Nc2nc3ccc(C)cc3s2)CC1c1ccc(Cl)cc1` (stereo not given), for which the Activity with Mus musculus [1] was found to be 35.62%; with Rattus norvegicus [8] it was 93.3 U/ml; in the data set on Rattus norvegicus [9], 33.1 U/ml; with Rattus norvegicus [10], 91 s. The PI in the data set listed under Mus musculus [2] is on record as 4.86. In data set [3], the TD50 at 1 min turned out to be 123 µmol/kg. In addition, the median effective dose (ED50) stood at 27.5 µmol/kg in the data set with Mus musculus [4] and 25.5 µmol/kg in the data set with Mus musculus [5]. Besides, the pED50 in the data set on Mus musculus [5] was 4.59.
Regarding `CC(=O)N1N=C(Nc2nc3ccc(Cl)cc3s2)CC1c1ccc(Cl)cc1` (stereo not given), the Activity in the data set on Mus musculus [1] is on record as 31.66%; in the data set with Rattus norvegicus [11] it was 134 s. For the same compound, the PI in the data set listed under Mus musculus [2] stood at 4.35. The TD50 at 1 min in data set [3] was found to be 345 µmol/kg. The median effective dose (ED50) came to 81.5 µmol/kg in the data set with Mus musculus [4] and 79.5 µmol/kg with Mus musculus [5]. Further, in the data set on Mus musculus [5], the pED50 turned out to be 4.1.
For `COc1ccc(C2CC(Nc3nc4ccc(C)cc4s3)=NN2C(C)=O)cc1` (stereo not given), the Activity was determined as 2.08% in the data set with Mus musculus [1], 95.4 U/ml with Rattus norvegicus [8], 38.4 U/ml in the data set on Rattus norvegicus [9] and 163 s with Rattus norvegicus [12]. The PI in the data set filed under Mus musculus [2] is 4.68. In [3], the TD50 at 1 min was found to be 174 µmol/kg. Moreover, the figures for the ED50 with Mus musculus [4] and in the data set on Mus musculus [5] were 39.4 µmol/kg and 37.3 µmol/kg, respectively. Besides, the pED50 in the data set with Mus musculus [5] is 4.43.
In the case of `COc1ccc(C2CC(Nc3nc4ccc(Cl)cc4s3)=NN2C(C)=O)cc1` (stereo not given), the values for the Activity with Mus musculus [1] and in the data set with Rattus norvegicus [13] were 35.91% and 88 s, respectively. Further, the PI in the data set filed under Mus musculus [2] turned out to be 2.01. The compound further gave a TD50 at 1 min in data set [3] of 187 µmol/kg. For the same compound, the 50% effective dose (ED50) is 97.3 µmol/kg with Mus musculus [4] and 93.3 µmol/kg with Mus musculus [5]. Further, the pED50 with Mus musculus [5] is 4.03.
`CC(=O)N1N=C(Nc2nc3ccc(C)cc3s2)CC1c1ccc(O)cc1` (stereo not given): the Activity in the data set on Mus musculus [1] is reported as 20.94%; in the data set on Rattus norvegicus [8] it was 89.6 U/ml; in the data set with Rattus norvegicus [9], 30.2 U/ml; in the data set on Rattus norvegicus [14], 136 s. Moreover, the PI in the data set listed under Mus musculus [2] is 3.14. Moreover, the TD50 at 1 min in data set [3] was 157 µmol/kg. The ED50 came to 54.3 µmol/kg in the data set on Mus musculus [4] and 50.2 µmol/kg in the data set on Mus musculus [5]. The pED50 in the data set with Mus musculus [5] was 4.3.
